Assay outcomes from PubChem.
An excerpt weighted towards active compounds, which were near 1% of everything screened.
bCat nuc transl: alters nuclear translocation of beta-catenin in HeLa cells | immunofluorescence imaging | nuclear translocation activity, % at 5 µM | hit rate 0.3% among 190,000;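 active = nuclear translocation activity above 50% at 5 µM, with a well cell count of 50 or more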;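 note: per-cell ratio of nuclear to cytoplasmic median beta-catenin stain intensity; plate controls were DMSO negative control for no effect and GSK-3 inhibitor IX positive control for full effect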
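test system = HeLa cells, endogenous beta-catenin | dosing = single 5 µM dose plus 0.02–20 µM confirmation series | times = compound treatment 24 h, 37°C, 5% CO2 | technique = beta-catenin immunofluorescence imaging with DAPI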
NOD2 RIPK2 PPI: blocks binding of human NOD2 to RIPK2; O43353; CHO BLA complementation NOD2-RIPK2, CCF4 ratio; inhibition, % at 4.98 µM; hit rate 0.38% among 360,000; AID 624267; in the data active = inhibition above about 21%;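 note: 0% = vehicle only and 100% = reference blocker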
Hsp70 act: transcriptional activators of Hsp70. AID 1203. activation, % at 10 µM. HeLa Hsp70 promoter luciferase reporter, luminescence; scaled: vehicle 0, proteasome-inhibitor control 100%. hit rate 0.04% among 200,000;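 active = activation above the mean across all tested compounds plus 3 SD, cutoff set per campaign, cut at about 5.5% in these data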;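 note: 100% = MG132 at 30 µM as the positive control and 0% = DMSO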
TLR4-MyD88 BLA: inhibitors of human TLR4-MyD88 binding. hit rate 0.18% among 200,000. HeLa CL3-4 TLR4/MyD88 BLA complementation, FRET ratio. inhibition, % at 8.4 µM. O00206+Q99836; in the data active = inhibition above about 25%;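 note: 0% = vehicle and 100% = reference inhibitor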
Target sequence (O00206 whole entry, looked up): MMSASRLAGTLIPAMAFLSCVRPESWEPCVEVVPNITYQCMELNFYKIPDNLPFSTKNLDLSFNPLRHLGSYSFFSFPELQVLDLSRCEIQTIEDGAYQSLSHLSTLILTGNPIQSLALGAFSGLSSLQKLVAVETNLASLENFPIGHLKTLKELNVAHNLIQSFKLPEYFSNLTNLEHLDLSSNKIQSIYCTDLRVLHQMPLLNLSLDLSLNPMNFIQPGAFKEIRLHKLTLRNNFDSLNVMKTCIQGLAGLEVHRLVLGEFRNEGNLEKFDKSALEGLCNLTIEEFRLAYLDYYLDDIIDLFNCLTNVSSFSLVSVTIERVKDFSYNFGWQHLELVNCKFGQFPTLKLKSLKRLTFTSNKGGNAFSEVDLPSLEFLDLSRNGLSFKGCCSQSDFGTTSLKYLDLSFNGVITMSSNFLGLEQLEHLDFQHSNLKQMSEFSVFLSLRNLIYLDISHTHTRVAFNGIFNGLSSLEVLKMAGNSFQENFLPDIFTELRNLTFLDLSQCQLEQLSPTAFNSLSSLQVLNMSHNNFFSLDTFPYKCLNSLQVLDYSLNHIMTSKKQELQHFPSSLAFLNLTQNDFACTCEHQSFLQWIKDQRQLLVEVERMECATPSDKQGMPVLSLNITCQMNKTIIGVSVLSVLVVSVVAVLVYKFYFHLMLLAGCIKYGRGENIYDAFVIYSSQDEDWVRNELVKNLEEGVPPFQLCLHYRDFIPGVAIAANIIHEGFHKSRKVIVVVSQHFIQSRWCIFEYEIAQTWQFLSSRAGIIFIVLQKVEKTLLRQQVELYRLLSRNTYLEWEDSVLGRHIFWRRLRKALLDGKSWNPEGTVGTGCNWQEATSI
Target sequence (Q99836 whole entry, looked up): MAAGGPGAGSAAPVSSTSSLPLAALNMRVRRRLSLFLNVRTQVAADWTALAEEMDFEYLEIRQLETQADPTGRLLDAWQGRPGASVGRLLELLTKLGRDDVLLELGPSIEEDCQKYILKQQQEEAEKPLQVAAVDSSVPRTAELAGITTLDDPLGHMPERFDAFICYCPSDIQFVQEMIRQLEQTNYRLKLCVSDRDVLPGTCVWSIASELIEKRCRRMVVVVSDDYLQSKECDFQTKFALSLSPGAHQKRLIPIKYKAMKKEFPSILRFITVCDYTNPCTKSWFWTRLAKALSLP
MT stabilize HCS: microtubule stabilization, imaging screen. hit rate 0.83% among 200,000. AID 2205. % tubulin-high responders, % at 10 µM. HeLa tubulin immunostaining HCS, 24 h; share of cells brighter than vehicle mean+2SD;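 active = plate Z-score above 3 for both tubulin-high and condensed-nucleus cell shares, with cell loss under 80%, at 10 µM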;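 note: anti alpha tubulin signal scored within the nucleus-defined area of each cell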
TLR9-MyD88 block: blocks human TLR9 binding to MyD88. AID 504734. CHO BLA complementation TLR9-MyD88, CCF4 FRET ratio. Q9NR96+Q99836. inhibition, % at 4.98 µM. hit rate 0.21% among 340,000;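 active = inhibition above the mean over all tested compounds plus 3 SD, cut at about 21% in these data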;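 note: 0% = DMSO only wells and 100% = clavulanate BLA inhibitor control wells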
Active calls of the source: *; ? = inconclusive; . = not tested or not shown.

SMILES	bCat nuc transl	NOD2 RIPK2 PPI	Hsp70 act	TLR4-MyD88 BLA	MT stabilize HCS	TLR9-MyD88 block
O=C1N/C(=N\N=C\c2cccs2)SC1Cc1cccc(Cl)c1 (stereo unspecified)	25	0	0	-5	22*	-7
O=S(Cc1ccc(Cl)cc1)CC(O)(c1ccccc1)c1ccccc1 (stereo unspecified)	-1	-7	1	11	33*	3
CSc1cccc(N2CC(C(=O)N3CCN(S(=O)(=O)c4ccccc4Cl)CC3)CC2=O)c1 (stereo unspecified)	.	0	.	.	.	-9
Cc1nnc(NC(=O)c2nc(S(=O)(=O)Cc3ccccc3)ncc2Cl)s1	.	1	.	.	.	2
CCc1nc2ccc(C(=O)Nc3cc(-c4ccccc4)ccc3OC)cn2c1N(C=O)CCC(C)C	.	3	.	.	.	.
CCOC(=O)Cn1cc(/C=C/[N+](=O)[O-])c2ccccc21	1	-7	0	5	2	-2
Cc1ccc(C(=O)Nc2cccc(C(F)(F)F)c2)cc1NC(=O)c1csc(-c2ccncc2)n1	70*	-4	.	.	.	5
CCCOCCOC(=O)c1[nH]c2c(c1C)C(=O)CC(c1cc(OC)ccc1OC)C2 (stereo unspecified)	4	-10	0	2	11*	9
Cc1cccc(N2CCN(C(=O)c3ccncc3)CC2)c1C	.	6	0	7	45*	1
CCC1(C)Cc2c(sc3c2c2ncnn2c2nnc(SCC(=O)NCc4ccco4)n32)CO1 (stereo unspecified)	-2	2	0	22	13*	-1
CCCCn1c(N)c(N(CCOC)C(=O)c2ccc(-n3c(C)ccc3C)cc2)c(=O)[nH]c1=O	.	14	.	.	.	2
COc1ccc(NC(=O)C(c2ccc(C(F)(F)F)cc2)n2c(=O)c(-c3ccco3)nc3ccccc32)cc1 (stereo unspecified)	.	-8	.	.	.	.
CC(C)CC1C(=O)N(Cc2cn(CCC3OCCCO3)nn2)CCS(=O)(=O)N1Cc1ccc(-c2ccc(Cl)nc2)cc1 (stereo unspecified)	.	-4	.	.	.	3
C=CCN1C(=O)N/C(=C/c2ccc(N3CCOCC3)o2)C1=O	-2	.	2	14	2	.
CCCOc1ccc2ccccc2c1/C=N/n1c(C)nnc1-n1nc(C)cc1C	168*	8	0	7	55*	-5
O=C(/C=C/c1ccco1)NC(=S)Nc1cccc(-c2nc3ccccc3s2)c1	.	0	0	-10	39*	-4
CCC(=O)N1CCc2cc(S(=O)(=O)CCC(=O)Nc3cccc(C)n3)ccc21	0	-2	0	7	7	-5
CCc1ccc(/C=N/NC(=O)c2cc(C3CC3)nc3ccccc23)s1	.	4	0	-5	41*	6
COC(=O)Nc1ccc(S(=O)(=O)N2c3ccccc3CCC2C)cc1 (stereo unspecified)	8	0	0	-14	19*	-6
C#CCOCCOCCOCCNc1nc(N2CCN(C(=O)CCCCCCCCCCNC(=O)[C@H](CCCCN)n3cc(CCO)nn3)CC2)nc(N2CCN(C(=O)CCCCCCCCCCNC(=O)[C@H](CCCCN)n3cc(CCO)nn3)CC2)n1	.	8	.	.	.	-7
Cc1ccc(C=Nc2ccccc2C(N)=O)cc1	.	-4	0	6	31*	4
COc1cccc2c1C(=O)c1c(O)c3c(c(O)c1C2=O)C[C@@](O)(C(C)=O)C[C@@H]3O[C@H]1C[C@H](N)[C@H](O)[C@H](C)O1	?	-11	12*	11	77	7
COc1ccc(C=C2C(=O)c3ccccc3C2=O)cc1O	-1	-8	0	-13	5	-8
Cc1ccc(C(=O)N/C(=C\c2cccc([N+](=O)[O-])c2)C(=O)NC(Cc2ccccc2)C(=O)O)cc1 (stereo unspecified)	.	-1	.	.	.	0
CCOC(=O)C1=C(N)n2c(s/c(=C\c3ccco3)c2=O)=C(C(=O)OCC)C1c1ccco1 (stereo unspecified)	55*	6	0	-7	47*	9
SMILES	bCat nuc transl	NOD2 RIPK2 PPI	Hsp70 act	TLR4-MyD88 BLA	MT stabilize HCS	TLR9-MyD88 block
COC(=O)C[C@@H]1CC[C@H](NC(=O)c2cnccn2)[C@@H](CO)O1	.	-5	.	.	.	.
CCOc1cc(N2CCOCC2)c(OCC)cc1NC(=O)COC(=O)c1c(C)noc1C	.	-7	.	.	.	13
COc1ccc(/C=N/NC(=O)c2[nH]nc3c2CCc2ccccc2-3)cc1OC	127*	-3	0	-3	22*	-3
CCC(=O)Nc1nc2n(n1)C(c1ccc(OC)cc1)C=C(c1ccccc1)N2 (stereo unspecified)	0	.	0	14	1	.
CSc1nc(COC(=O)NC(C)C)c(COC(=O)NC(C)C)n1Cc1ccccc1	.	-13	.	.	.	.
Cc1ccc(C(=O)N2CCCC2)cc1S(=O)(=O)N1CCCCC1	.	7	.	.	.	-4
CCCc1c(C)[nH]c2ccc(C(=O)O)cc2c1=S	-1	-11	.	.	.	-5
COc1cc2ccc(=O)oc2cc1OCC(O)C(C)(C)O (stereo unspecified)	-1	-18	.	.	.	2
CCN(C)c1ccc(/C=N\n2nnnc2N)cc1	.	-1	0	6	25*	-6
CN(C)CCNC(=O)C(c1ccccc1)c1ccccc1	-1	8	.	.	.	-3
COc1ccc(OC)c(C2C3=C(COC3=O)Nc3cc4c(cc32)OCO4)c1 (stereo unspecified)	111*	11	0	1	10	8
CC(=O)Nc1ccc(NC(=O)C(C)Oc2ccc(Cl)cc2Cl)cc1 (stereo unspecified)	-4	-4	0	2	3	11
CC1c2[nH]c3ccccc3c2CCN1C(=O)Nc1ccccc1 (stereo unspecified)	5	5	0	1	43*	2
O=C(c1[nH]c(C(F)(F)F)nc1-c1ccccc1)N1CCN(c2ncccc2C(F)(F)F)CC1	.	-3	.	.	.	.
CCOC(=O)C1(Cc2ccccc2)CCCN(C(=O)COc2ccccc2OC)C1 (stereo unspecified)	.	-1	.	.	.	6
Cc1cc(C)c(C(=O)/C=C/c2cccc3ccccc23)c(=O)[nH]1	5	7	0	1	14	15
CC1=CC2=NC(=O)/C(=C\c3ccc(-c4cccc(Cl)c4)o3)C(=N)N2O1	119*	-5	0	0	20*	-4
Cc1ccc(C)c(NC(=O)c2cccc(Oc3ccc([N+](=O)[O-])cc3Cl)c2)c1	62*	-8	0	-4	8	7
